Entries after “also recorded” stand apart in the source; their conditions may differ. Like-named read-outs stand apart in the source and are kept apart here.
Key:
[1] = test system: CYP3A4/CYP3A5‐dependent metabolism; type: in vivo, patients (kidney transplant recipients with late ABMR); settings: for C0/D ratio: week 12, median [IQR]
[2] = earlier studies; cited from earlier work
CYP2C19 and CYP3A4 = assay: Pantoprazole pharmacokinetics; type: in vivo, patients (kidney transplant recipients with late ABMR)
Procedure, shortened: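 20 mg pantoprazole given as an i.v. bolus on day 0, week 12 and week 52. At day 0 and week 12, dosing preceded study injection. EDTA blood was drawn pre-dose and 1, 2, 3, 4, 5 and 6 h after dosing, spun at 2000 g for 10 min at 4°C and stored at −80 °C. Plasma levels measured by HPLC-MS/MS. Noncompartmental Cmax, AUC0-last, AUC0-inf and T1/2 reported as median (IQR); Wilcoxon/Mann–Whitney tests.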

CYP enzymes = settings: critically ill patients; cited from earlier work
CYP3A4/CYP3A5 = type: in vivo, patients (kidney transplant recipients with late ABMR); settings: human, whole blood, C0 level; for C0 at 12 week: week 12, median [IQR]
CYP3A4 [3] = settings: patients with rheumatoid arthritis; cited from earlier work
C‐reactive protein (CRP) = assay: High‐sensitive CRP under clazakizumab; type: in vivo, patients (kidney transplant recipients with late ABMR); settings: clazakizumab 25 mg s.c. 4‐weekly
Procedure, shortened: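 Serum high-sensitivity CRP measured by latex particle-enhanced immunoturbidimetric assay on an automated analyser (functional sensitivity 0.03 mg/dl). Randomised double-blind design: clazakizumab 25 mg s.c. or 0.9% saline placebo every 4 weeks to week 12, then open clazakizumab 4-weekly to week 52. Data given as median (IQR).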

Liver parameters = type: in vivo, patients (kidney transplant recipients with late ABMR); settings: ALAT, AST, CHE
[4] = test system: late antibody‐mediated rejection (ABMR); settings: cited from earlier work
CYP3A4 [5] = settings: 19 patients with active rheumatoid arthritis; cited from earlier work
[6] = Clazakizumab arm (n = 10), median (IQR)
[7] = Placebo arm (clazakizumab in part B), median (IQR)
[8] = Placebo arm (n = 10), median (IQR)

CO[C@H]1C[C@@H]2CC[C@@H](C)[C@@](O)(O2)C(=O)C(=O)N2CCCC[C@H]2C(=O)O[C@H]([C@H](C)C[C@@H]2CC[C@@H](OCCO)[C@H](OC)C2)CC(=O)[C@H](C)/C=C(\C)[C@@H](O)[C@@H](OC)C(=O)[C@H](C)C[C@H](C)/C=C/C=C/C=C/1C [everolimus]
decrease in C0/D ratio ([1]; single patient, individual course over the study): approximately 50%

COc1ccnc(C[S+]([O-])c2nc3ccc(OC(F)F)cc3[nH]2)c1OC (centres unmarked) [pantoprazole]
half‐life [2]: generally less than two hours | time to complete absorption [2]: about 12 hours | Percent change from day 0 to week 12, AUC0‐inf (CYP2C19 and CYP3A4; [6]): 4.0 (−6.4‐80.3) Percent | Percent change from day 0 to week 12, T1/2 (CYP2C19 and CYP3A4; [6]): 18.4 (−0.4–23.2) Percent | Percent change from day 0 to week 52, AUC0‐inf (CYP2C19 and CYP3A4; Clazakizumab arm, median (IQR)): 52.3 (−5.6–64.1) Percent | Percent change from day 0 to week 52, AUC0‐last (CYP2C19 and CYP3A4; Clazakizumab arm, median (IQR)): 41.9 (0.4–84.5) Percent | Percent change from day 0 to week 52, Cmax (CYP2C19 and CYP3A4; Clazakizumab arm, median (IQR)): 22.5 (1.6‐37.8) Percent | Percent change from day 0 to week 52, T1/2 (CYP2C19 and CYP3A4; Clazakizumab arm, median (IQR)): 8.8 (−9.7‐56.8) Percent | Percent change from day 0 to week 52, AUC0‐inf (CYP2C19 and CYP3A4; [7]): 0.72 (−42.7–64.0) Percent | Percent change from day 0 to week 52, AUC0‐last (CYP2C19 and CYP3A4; [7]): 13.6 (−47.2–50.5) Percent | Percent change from day 0 to week 12, AUC0‐inf (CYP2C19 and CYP3A4; [8]): 13.8 (−17.7‐27.8) Percent | Percent change from day 0 to week 12, AUC0‐last (CYP2C19 and CYP3A4; [8]): 15.6 (−18.7‐31.1) Percent | Percent change from day 0 to week 12, Cmax (CYP2C19 and CYP3A4; [8]): 5.7 (−10.7‐41.3) Percent | Percent change from day 0 to week 12, T1/2 (CYP2C19 and CYP3A4; [8]): 0.2 (−14.4‐21.5) Percent | Percent change from day 0 to week 12, AUC0‐inf (CYP2C19 and CYP3A4; Total (n = 20), median (IQR)): 11.6 (−11.7‐31.4) Percent | Percent change from day 0 to week 12, AUC0‐last (CYP2C19 and CYP3A4; Total (n = 20), median (IQR)): 10.4 (−8.0‐27.8) Percent | Percent change from day 0 to week 12, Cmax (CYP2C19 and CYP3A4; Total (n = 20), median (IQR)): 2.1 (−12.2‐26.3) Percent | Percent change from day 0 to week 12, T1/2 (CYP2C19 and CYP3A4; Total (n = 20), median (IQR)): 5.9 (−4.5–23.2) Percent | Percent change from day 0 to week 52, AUC0‐inf (CYP2C19 and CYP3A4; Total, median (IQR)): 31.9 (−22.5–64.0) Percent | Percent change from day 0 to week 52, AUC0‐last (CYP2C19 and CYP3A4; Total, median (IQR)): 25.3 (−15.9–51.7) Percent | Percent change from day 0 to week 52, Cmax (CYP2C19 and CYP3A4; Total, median (IQR)): 5.5 (−22.1‐33.6) Percent | Cmax (CYP2C19 and CYP3A4; human, plasma, iv, 20 mg, Cmax, 20 mg i.v., day 0, Total (n = 20), median (IQR)): 1490 ng/mL | half-life (CYP2C19 and CYP3A4; human, plasma, iv, 20 mg, T1/2, 20 mg i.v., day 0, Total (n = 20), median (IQR)): 1.08 h | half‐life, fold longer than in this study's patients / healthy volunteers (CYP enzymes): approximately 5 fold

C=CC[C@@H]1/C=C(\C)C[C@H](C)C[C@H](OC)[C@H]2O[C@@](O)(C(=O)C(=O)N3CCCC[C@H]3C(=O)O[C@H](/C(C)=C/[C@@H]3CC[C@@H](O)[C@H](OC)C3)[C@H](C)[C@@H](O)CC1=O)[C@H](C)C[C@@H]2OC [tacrolimus]
C0/D ratio ([1]; clazakizumab arm (n = 6)): 2.15 [1.13–4.35] ng/ml/mg | C0/D ratio ([1]; placebo arm (n = 7)): 2.0 [0.73–2.03] ng/ml/mg | C0 at 12 week (CYP3A4/CYP3A5; clazakizumab arm (n = 6)): 7 ng/mL | C0 at 12 week (CYP3A4/CYP3A5; placebo arm (n = 7)): 6.4 ng/mL | concentration at 0 day (CYP3A4/CYP3A5; baseline, Clazakizumab arm, median (IQR)): 5.6 ng/mL

tocilizumab: anti‐IL‐6R antibody
effect on CYP activity and simvastatin metabolism (CYP3A4 [3]): restored diminished CYP activity and substantially enhanced the metabolism of simvastatin

B1: clazakizumab: monoclonal anti‐IL‐6 antibody (Vitaeris Inc.), 25 mg subcutaneously at 4‐weekly intervals (antibody, chains of the INN, looked up, V domains shown)
VH: EVQLVESGGGLVQPGGSLRLSCAASGFSLSNYYVTWVRQAPGKGLEWVGIIYGSDETAYATSAIGRFTISRDNSKNTLYLQMNSLRAEDTAVYYCARDDSSDWDAKFNLWGQGTLVTVSS
VL: AIQMTQSPSSLSASVGDRVTITCQASQSINNELSWYQQKPGKAPKLLIYRASTLASGVPSRFSGSGSGTDFTLTISSLQPDDFATYYCQQGYSLRNIDNAFGGGTKVEIK
effect on CRP levels (C‐reactive protein (CRP)): suppressed to undetectable levels; also recorded: virtually complete reduction | effect on liver parameters (Liver parameters): no meaningful effect | impact on pantoprazole pharmacokinetics / CYP‐dependent drug metabolism (CYP2C19 and CYP3A4; IL‐6 blockade up to 52 weeks): no clinically meaningful impact; also recorded: did not enhance CYP‐dependent drug metabolism | effect on DSA ([4]; after 3 months): significant reduction of DSA | effect on ABMR activity (microcirculation inflammation, molecular ABMR scores) ([4]; after prolonged treatment): modulation of ABMR activity | effect on progression of graft dysfunction ([4]; over a period of a year): significantly halted the progression of graft dysfunction

B2: sarilumab: anti‐IL‐6R antibody (antibody, chains of the INN, looked up, V domains shown)
VH: EVQLVESGGGLVQPGRSLRLSCAASRFTFDDYAMHWVRQAPGKGLEWVSGISWNSGRIGYADSVKGRFTISRDNAENSLFLQMNGLRAEDTALYYCAKGRDSFDIWGQGTMVTVSS
VL: DIQMTQSPSSVSASVGDRVTITCRASQGISSWLAWYQQKPGKAPKLLIYGASSLESGVPSRFSGSGSGTDFTLTISSLQPEDFASYYCQQANSFPYTFGQGTKLEIK
effect on altered simvastatin exposure (CYP3A4 [5]): fully reversed

Source: PMC8456861 (Transplant International, 2021)
